The term IC50 denotes the midpoint of a concentration-inhibition curve. Read a low IC50 as greater potency.

For the assay, the target named is T1, Arachidonate 12-lipoxygenase (Sus scrofa, UniProt P16469).
T1 sequence (P16469 whole entry): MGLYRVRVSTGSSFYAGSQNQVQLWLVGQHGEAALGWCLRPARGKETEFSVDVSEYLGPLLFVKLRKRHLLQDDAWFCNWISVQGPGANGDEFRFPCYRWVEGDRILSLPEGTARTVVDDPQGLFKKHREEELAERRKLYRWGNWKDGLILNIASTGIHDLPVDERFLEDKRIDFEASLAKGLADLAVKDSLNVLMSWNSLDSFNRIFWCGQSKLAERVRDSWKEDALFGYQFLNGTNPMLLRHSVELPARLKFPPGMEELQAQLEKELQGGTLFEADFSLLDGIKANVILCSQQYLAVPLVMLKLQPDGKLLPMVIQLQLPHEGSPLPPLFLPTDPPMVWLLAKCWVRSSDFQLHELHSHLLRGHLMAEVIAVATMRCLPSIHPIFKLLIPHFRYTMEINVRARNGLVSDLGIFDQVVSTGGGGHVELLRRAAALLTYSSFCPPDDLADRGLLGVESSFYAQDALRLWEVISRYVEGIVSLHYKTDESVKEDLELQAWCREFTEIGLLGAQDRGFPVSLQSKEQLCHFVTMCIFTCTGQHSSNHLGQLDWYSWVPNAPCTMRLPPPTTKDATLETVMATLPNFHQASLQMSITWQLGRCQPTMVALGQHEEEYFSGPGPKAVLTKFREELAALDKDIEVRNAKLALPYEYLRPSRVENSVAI
Put plainly: Inhibitory activity against conversion of [1-14C]arachidonic acid to 12-HPETE and its reduction product 12-HETE by porcine leukocyte type 12-lipoxygenase. The gist of the method: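 Porcine leukocyte cytosol (75 μg/mL) in 100 mM HEPES, 2 mM CaCl2, 1 mM MgCl2, pH 8.0. Inhibitor added in DMSO and preincubated with enzyme 5 min at 37 °C. [1-14C]arachidonic acid then added (5 μM final) and reacted 15 min. Mixture acidified, products extracted and separated by TLC, and 12-HETE conversion measured by radioactivity scanning. Incubations run in triplicate; IC50 determined from concentration series.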
`CCCCCCCCC#CCOCc1cccc(CCC(=O)O)c1` yielded an IC50 of 10 µM.
The result for `CCCCCCCCCC/C=C\COCc1ccc(CCC(=O)O)cc1` reads 2.5 µM; that for `CCCCCCC#CCOCc1cccc(CCC(=O)O)c1`, greater than 10 µM; that for `CCCCCC#CCCOCc1cccc(CCC(=O)O)c1`, greater than 10 µM.
The same measure for `CCCCCCCCCCC#CCOCc1ccc(CCCC(=O)O)cc1`: greater than 10 µM; for `O=C(O)CCc1ccc(COCC#CCCCCc2ccccc2)cc1`: 5 µM; for `CCCCCCCCCCCCCOCc1ccc(CCC(=O)O)cc1`: greater than 10 µM.
The result for `CCCCCCCCCCC#CCOCc1ccc(C(=O)O)cc1` reads 0.06 µM; that for `CCCCCCCCC#CCSCc1cccc(CCC(=O)O)c1`, greater than 10 µM.
As for `CCCCCCCCCCC#CCOCc1cccc(CCC(=O)O)c1`, the half-inhibitory concentration (IC50) was determined as 0.32 µM.
Compound `CCCCCCCCCC/C=C/COCc1ccc(CCC(=O)O)cc1` came in with a concentration for half-maximal inhibition (IC50) of 0.04 µM.
The same measure for `CCCCCCCCCCCCCCC#CCOCc1ccc(CCC(=O)O)cc1`: greater than 10 µM.
The result for `CCCCCCCCCCC#CCOCc1ccc(CC(=O)O)cc1` reads 0.05 µM; that for `CCCCCCCCCCCCCCC#CCOCc1ccc(C(=O)O)cc1`, greater than 10 µM; that for `CCCCCCCC#CCOCc1ccc(C(=O)O)cc1`, 6 µM.

For the origin of these results see ChEMBL document CHEMBL1129587, “(Carboxyalkyl)benzyl propargyl ethers as selective inhibitors of leukocyte-type 12-lipoxygenases” (J Med Chem, 1996).
